Measurements: ChEMBL document CHEMBL1151808, “Substrate promiscuity of the cyclic dipeptide prenyltransferases from Aspergillus fumigatus ( section sign)” (J Nat Prod, 2009)
The source made the active and inactive calls. The calls are words filed in the database; no cut-off is given here.

How the values were obtained:
Aspergillus fumigatus [1] = assay: Activity at 1.62 uM Aspergillus fumigatus CdpNPT assessed as compound conversion rate at 1 mM after 2 hrs by HPLC analysis in presence of dimethylallyl diphosphate relative to L-tryptophan
Method in brief: (§1)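 His6-CdpNPT (1.62 µM) or His6-FtmPT1 (1.68 µM) with 1 mM tryptophan derivative and 2 mM DMAPP in Tris-HCl pH 7.5/CaCl2, 37 °C for 2 or 16 h. MeOH quench, then RP18 HPLC with 30–70% MeOH gradient. Conversion expressed relative to L-tryptophan; two independent assays.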

Aspergillus fumigatus [2] = assay: Activity at 1.62 uM Aspergillus fumigatus CdpNPT assessed as compound conversion rate at 1 mM after 16 hrs by HPLC analysis in presence of dimethylallyl diphosphate relative to L-tryptophan; method in brief: as §1
[3] = biological target: Tryprostatin B synthase ftmPT1 (Aspergillus fumigatus) (UniProt Q4WAW7); assay: Activity at 1.68 uM Aspergillus fumigatus FtmPT1 assessed as compound conversion rate at 1 mM after 2 hrs by HPLC analysis in presence of dimethylallyl diphosphate relative to L-tryptophan; method in brief: as §1
Sequence of Tryprostatin B synthase ftmPT1 (Aspergillus fumigatus) (Q4WAW7 whole entry): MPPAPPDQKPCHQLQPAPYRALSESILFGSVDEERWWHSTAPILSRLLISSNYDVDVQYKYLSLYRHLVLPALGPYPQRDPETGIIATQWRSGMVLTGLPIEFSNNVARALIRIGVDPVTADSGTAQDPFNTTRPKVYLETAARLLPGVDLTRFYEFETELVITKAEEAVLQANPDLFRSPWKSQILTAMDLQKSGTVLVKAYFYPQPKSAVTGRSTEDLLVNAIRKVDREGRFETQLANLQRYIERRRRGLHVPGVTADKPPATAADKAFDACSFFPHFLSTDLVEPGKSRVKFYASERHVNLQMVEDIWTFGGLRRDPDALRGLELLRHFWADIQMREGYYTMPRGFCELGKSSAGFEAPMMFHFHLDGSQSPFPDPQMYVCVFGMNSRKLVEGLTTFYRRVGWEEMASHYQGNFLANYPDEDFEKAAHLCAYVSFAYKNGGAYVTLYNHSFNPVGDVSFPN

[4] = biological target: Tryprostatin B synthase ftmPT1 (Aspergillus fumigatus) (UniProt Q4WAW7); assay: Activity at 1.68 uM Aspergillus fumigatus FtmPT1 assessed as compound conversion rate at 1 mM after 16 hrs by HPLC analysis in presence of dimethylallyl diphosphate relative to L-tryptophan; method in brief: as §1
Aspergillus fumigatus [5] = assay: Activity at 0.28 uM Aspergillus fumigatus CdpNPT assessed as compound conversion rate at 1 mM after 2 hrs by HPLC analysis in presence of dimethylallyl diphosphate
Method in brief: (§2)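 Recombinant His6-CdpNPT (0.11–1.62 µM) with 1 mM substrate and 2 mM DMAPP in 50 mM Tris-HCl pH 7.5, 10 mM CaCl2, 100 µL, 37 °C for 2 h. Heat-inactivated enzyme served as control. Stopped with MeOH, protein spun off, products read by RP18 HPLC as peaks and retention times, conversion from peak areas.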

Aspergillus fumigatus [6] = assay: Activity at 0.11 uM Aspergillus fumigatus CdpNPT assessed as compound conversion rate at 1 mM after 2 hrs by HPLC analysis in presence of dimethylallyl diphosphate; method in brief: as §2
Aspergillus fumigatus [7] = assay: Activity at 0.11 to 1.62 uM Aspergillus fumigatus CdpNPT assessed as product formation at 1 mM after 2 hrs by HPLC analysis; method in brief: as §2
Aspergillus fumigatus [8] = assay: Activity at Aspergillus fumigatus CdpNPT by HPLC analysis
Method in brief: (§3)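 Kinetics: 2 mM DMAPP (final) with L-tryptophan up to 5 mM, or cyclic dipeptides, in Tris-HCl pH 7.5/CaCl2 at 37 °C. Products quantified by HPLC. Km and kcat from Lineweaver-Burk and Hanes-Woolf plots; kcat/Km expressed as ratio to L-tryptophan.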

Aspergillus fumigatus [9] = assay: Ratio Kcat to Km for Aspergillus fumigatus CdpNPT by HPLC analysis relative to L-tryptophan; method in brief: as §3
Aspergillus fumigatus [10] = assay: Activity at 0.54 uM Aspergillus fumigatus CdpNPT assessed as compound conversion rate at 1 mM after 2 hrs by HPLC analysis in presence of dimethylallyl diphosphate; method in brief: as §2
[11] = biological target: Tryprostatin B synthase ftmPT1 (Aspergillus fumigatus) (UniProt Q4WAW7); assay: Activity at 0.28 uM Aspergillus fumigatus FtmPT1 assessed as compound conversion at 1 mM after 2 hrs by HPLC analysis in presence of dimethylallyl diphosphate
Method in brief: (§4)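 Performed in 50 mM Tris-HCl (pH 7.5) with 10 mM CaCl2, 1 mM tryptophan or derivative, and 2 mM DMAPP, using purified His6-tagged recombinant enzyme at 37 °C. Reactions were stopped with an equal volume of MeOH and protein removed by centrifugation. Products were quantified by RP18 HPLC as the conversion rate of substrate. Two independent assays were run.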

[12] = biological target: Tryprostatin B synthase ftmPT1 (Aspergillus fumigatus) (UniProt Q4WAW7); assay: Activity at 0.54 uM Aspergillus fumigatus FtmPT1 assessed as compound conversion at 1 mM after 2 hrs by HPLC analysis in presence of dimethylallyl diphosphate; method in brief: as §4
[13] = biological target: Tryprostatin B synthase ftmPT1 (Aspergillus fumigatus) (UniProt Q4WAW7); assay: Ratio Kcat to Km for Aspergillus fumigatus FtmPT1 by HPLC analysis relative to L-tryptophan
[14] = biological target: Tryprostatin B synthase ftmPT1 (Aspergillus fumigatus) (UniProt Q4WAW7); assay: Activity at 1.68 uM Aspergillus fumigatus FtmPT1 assessed as compound conversion at 1 mM after 2 hrs by HPLC analysis in presence of dimethylallyl diphosphate
Aspergillus fumigatus [15] = assay: Activity at 1.62 uM Aspergillus fumigatus CdpNPT assessed as compound conversion rate at 1 mM after 2 hrs by HPLC analysis in presence of dimethylallyl diphosphate; method in brief: as §4
[16] = biological target: Tryprostatin B synthase ftmPT1 (Aspergillus fumigatus) (UniProt Q4WAW7); assay: Activity at 1.12 uM Aspergillus fumigatus FtmPT1 assessed as compound conversion rate at 1 mM after 16 hrs by HPLC analysis in presence of dimethylallyl diphosphate; method in brief: as §4
Aspergillus fumigatus [17] = assay: Activity at 1.62 uM Aspergillus fumigatus CdpNPT assessed as compound conversion rate after 2 hrs by HPLC analysis; method in brief: as §2
[18] = biological target: Tryprostatin B synthase ftmPT1 (Aspergillus fumigatus) (UniProt Q4WAW7); assay: Activity at 1.12 uM Aspergillus fumigatus FtmPT1 assessed as compound retention time after 2 hrs by HPLC analysis
Method in brief: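 His6-FtmPT1 at 1.12 µM, 100 µL, in 50 mM Tris-HCl pH 7.5, 10 mM CaCl2 with DMAPP, 37 °C for 2 h. HPLC product retention time recorded.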

Aspergillus fumigatus [19] = assay: Activity at 1.62 uM Aspergillus fumigatus CdpNPT assessed as compound retention time after 2 hrs by HPLC analysis; method in brief: as §2

SMILES: NCCc1c[nH]c2ccccc12
- Activity (Aspergillus fumigatus [1]): < 3.3%
- Activity (Aspergillus fumigatus [2]): < 1%
- Activity [3]: < 5.3%
- Activity [4]: < 1.1%

SMILES: N[C@@H](Cc1c[nH]c2ccc(O)cc12)C(=O)O
- Activity (Aspergillus fumigatus [1]): < 0.8%
- Activity (Aspergillus fumigatus [2]): < 0.3%
- Activity [3]: < 1.3%
- Activity [4]: < 0.3%

SMILES: NC(Cc1c[nH]c2cc(F)ccc12)C(=O)O (racemic)
- Activity (Aspergillus fumigatus [1]): 17.7%
- Activity (Aspergillus fumigatus [2]): 13.8%
- Activity [3]: 55.1%
- Activity [4]: 55.5%

SMILES: N[C@H](CC(=O)O)Cc1c[nH]c2ccccc12
- Activity (Aspergillus fumigatus [1]): < 3.4%
- Activity (Aspergillus fumigatus [2]): < 1.1%
- Activity [3]: < 5.5%
- Activity [4]: < 1.1%

SMILES: NC(Cc1c[nH]c2ccc(Br)cc12)C(=O)O (racemic)
- Activity (Aspergillus fumigatus [1]): < 1.2%
- Activity (Aspergillus fumigatus [2]): < 0.4%
- Activity [3]: < 1.9%
- Activity [4]: < 0.4%

SMILES: Cc1ccc2c(CC(N)C(=O)O)c[nH]c2c1 (racemic)
- Activity (Aspergillus fumigatus [1]): < 0.9%
- Activity (Aspergillus fumigatus [2]): 13.5%
- Activity [3]: 148%
- Activity [4]: 96%

SMILES: O=C1N[C@H](Cc2c[nH]c3ccccc23)C(=O)N[C@H]1Cc1ccc(O)cc1
- Activity (Aspergillus fumigatus [5]): Active
- Activity (Aspergillus fumigatus [6]): Active
- Activity (Aspergillus fumigatus [7]): Active
- Km (Aspergillus fumigatus [8]): 128 µM
- kcat (Aspergillus fumigatus [8]): 0.46 s⁻¹
- Ratio (Aspergillus fumigatus [9]): 598
- Activity (Aspergillus fumigatus [10]): Active

SMILES: O=C1N[C@@H](Cc2c[nH]c3ccccc23)C(=O)N2CCC[C@@H]12
- Activity [11]: Active
- Activity [12]: Active
- Ratio [13]: 675
- Activity [14]: Active

SMILES: N[C@@H](Cc1c[nH]c2ccc(F)cc12)C(=O)O
- Activity (Aspergillus fumigatus [1]): < 0.7%
- Activity (Aspergillus fumigatus [2]): 1.9%
- Activity [3]: < 1.2%
- Activity [4]: 4.3%

SMILES: N[C@@H](Cc1ccc(O)cc1)C(=O)O
- Activity (Aspergillus fumigatus [15]): inactive
- Activity [16]: inactive

SMILES: Cc1cccc2[nH]cc(CC(N)C(=O)O)c12 (racemic)
- Activity (Aspergillus fumigatus [1]): 72.6%
- Activity (Aspergillus fumigatus [2]): 61.4%
- Activity [3]: 16%
- Activity [4]: 19.4%

SMILES: Cn1cc(CC(N)C(=O)O)c2ccccc21 (racemic)
- Activity (Aspergillus fumigatus [1]): < 1.1%
- Activity (Aspergillus fumigatus [2]): < 0.3%
- Activity [3]: < 1.7%
- Activity [4]: < 0.3%

SMILES: CC(N)(Cc1c[nH]c2ccccc12)C(=O)O (racemic)
- Activity (Aspergillus fumigatus [1]): 25%
- Activity (Aspergillus fumigatus [2]): 24.5%
- Activity [3]: < 2.3%
- Activity [4]: 1%

SMILES: N[C@@H](Cc1c[nH]c2ccccc12)C(=O)O
- Activity (Aspergillus fumigatus [7]): Active
- Km (Aspergillus fumigatus [8]): 830 µM
- kcat (Aspergillus fumigatus [8]): 0.005 s⁻¹
- Activity (Aspergillus fumigatus [17]): 18.1%
- Activity [18]: 13.9 min
- Activity (Aspergillus fumigatus [19]): 16.5 min

SMILES: Cc1cccc2c(CC(N)C(=O)O)c[nH]c12 (racemic)
- Activity (Aspergillus fumigatus [1]): 50.6%
- Activity (Aspergillus fumigatus [2]): 37.9%
- Activity [3]: 76.4%
- Activity [4]: 64.1%

SMILES: Cc1ccc2[nH]cc(CC(N)C(=O)O)c2c1 (racemic)
- Activity (Aspergillus fumigatus [1]): < 1.5%
- Activity (Aspergillus fumigatus [2]): 20.2%
- Activity [3]: < 2.4%
- Activity [4]: 10.3%

SMILES: CN[C@@H](Cc1c[nH]c2ccccc12)C(=O)O
- Activity (Aspergillus fumigatus [1]): 126%
- Activity (Aspergillus fumigatus [2]): 114%
- Activity [3]: < 3.7%
- Activity [4]: 29.4%

SMILES: O=C(O)Cc1c[nH]c2ccccc12
- Activity (Aspergillus fumigatus [1]): < 1.7%
- Activity (Aspergillus fumigatus [2]): 45.3%
- Activity [3]: < 2.8%
- Activity [4]: < 0.6%
